Rce1 inh: blocks yeast Ras-converting enzyme. Q03530. yeast membranes, quenched prenylated peptide cleavage fluorescence. calls only. hit rate 0.27% among 290,000. AID 2563;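 active = fall in fluorescence gain of 50% or more versus controls, with final raw signal at or below 3038400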;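 note: plate controls were neutral control wells for no effect and wells lacking membranes for full effect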
FXN GAA850 act: activators of GAA850 frataxin (FXN) promoter; HEK293 lucGAA850 FXN promoter luciferase reporter, 24 h; percent of 10 µM SAHA response; activation, % at 6 µM; hit rate 0.56% among 360,000; AID 540364;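 active = activation above the average of all compounds screened plus 3 SD, cutoff fixed separately per campaign, cut at about 7.5% in these data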;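 note: 0% = DMSO wells and 100% = 10 µM SAHA wells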
pCIP destab: compounds decreasing mouse p/CIP protein stability. Q05BA5. AID 1984. F442A p/CIP-EGFP cells, EGFP fluorescence, 16 h. decrease of EGFP signal, % at 10 µM. hit rate 0.01% among 290,000;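 active = EGFP signal decrease of at least 30% at 10 µM or well 3 SD below plate mean, unless failing retest; inactive = the rest, including hits failing retest or dose response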
Target sequence (Q05BA5 1-1403): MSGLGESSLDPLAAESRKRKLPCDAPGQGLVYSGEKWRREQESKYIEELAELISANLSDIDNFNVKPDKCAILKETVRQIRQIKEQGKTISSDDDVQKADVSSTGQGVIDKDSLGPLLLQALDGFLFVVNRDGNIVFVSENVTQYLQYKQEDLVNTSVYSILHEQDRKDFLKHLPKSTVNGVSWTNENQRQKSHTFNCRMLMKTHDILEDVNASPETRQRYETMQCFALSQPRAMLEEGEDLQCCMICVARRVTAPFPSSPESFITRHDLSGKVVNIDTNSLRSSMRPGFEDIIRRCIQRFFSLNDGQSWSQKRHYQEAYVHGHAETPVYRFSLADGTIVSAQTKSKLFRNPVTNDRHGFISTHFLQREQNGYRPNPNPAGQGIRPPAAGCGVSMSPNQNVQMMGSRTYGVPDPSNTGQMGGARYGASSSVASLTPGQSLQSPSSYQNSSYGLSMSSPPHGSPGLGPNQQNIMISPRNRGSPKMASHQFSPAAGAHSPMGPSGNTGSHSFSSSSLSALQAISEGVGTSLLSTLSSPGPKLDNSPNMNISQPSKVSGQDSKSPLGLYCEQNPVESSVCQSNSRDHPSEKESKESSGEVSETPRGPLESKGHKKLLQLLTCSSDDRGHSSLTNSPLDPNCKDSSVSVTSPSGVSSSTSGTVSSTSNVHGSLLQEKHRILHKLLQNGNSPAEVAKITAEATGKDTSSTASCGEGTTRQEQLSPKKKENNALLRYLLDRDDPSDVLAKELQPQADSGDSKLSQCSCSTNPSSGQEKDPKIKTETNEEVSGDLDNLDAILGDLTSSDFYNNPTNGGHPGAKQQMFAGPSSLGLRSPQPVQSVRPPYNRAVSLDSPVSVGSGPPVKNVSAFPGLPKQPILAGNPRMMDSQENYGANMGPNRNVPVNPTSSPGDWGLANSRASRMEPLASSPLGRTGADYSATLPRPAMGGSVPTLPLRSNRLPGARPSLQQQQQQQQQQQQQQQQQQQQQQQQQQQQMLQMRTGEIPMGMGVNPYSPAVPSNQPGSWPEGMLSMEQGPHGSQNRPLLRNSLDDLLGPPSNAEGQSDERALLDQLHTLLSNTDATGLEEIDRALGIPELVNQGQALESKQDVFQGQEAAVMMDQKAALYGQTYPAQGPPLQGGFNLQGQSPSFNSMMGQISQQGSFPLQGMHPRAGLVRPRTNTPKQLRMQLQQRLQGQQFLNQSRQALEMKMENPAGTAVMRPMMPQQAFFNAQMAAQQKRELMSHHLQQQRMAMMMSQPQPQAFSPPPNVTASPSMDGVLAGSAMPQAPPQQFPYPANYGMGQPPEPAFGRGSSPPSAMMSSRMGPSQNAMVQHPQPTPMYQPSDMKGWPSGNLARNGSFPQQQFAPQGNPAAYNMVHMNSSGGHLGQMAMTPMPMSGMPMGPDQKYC
proCasp7 act: counter-screen: procaspase-7 (human) activation; AID 463210; activation, % at 8.5 µM; hit rate 0.093% among 330,000; recombinant procaspase-7, Ac-DEVD-pNA absorbance 405 nm; D23A/D198A/D206A triple mutant, cannot self-cleave; scale: DMSO 0, 5 µM enzyme 100; P55210;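 active = percent activation above the screen-wide mean plus 3 SD, cut at about 25% in these data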
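System: Uncleavable procaspase-7 mutant enzyme; Amount: 2 µM procaspase-7 mutant as dispensed; Schedule: 1 h compound preincubation, 2 h substrate cleavage, 25 °C; Measured by: 405 nm absorbance of p-nitroaniline; Evaluation: percent activation from buffer-corrected 0–120 min absorbance change; Control set: low DMSO alone, high DMSO plus 5 µM PC-7.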
Lipid droplet: hepatic lipid droplet formation modulation; AML12 mouse hepatocytes, oleate lipid droplets, BODIPY imaging; inhibition, % at 6.5 µM; hit rate 0.4% among 240,000; AID 1656;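 active = lipid droplet intensity inhibited by at least 50%, with more than 500 cells counted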
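Material – AML12 mouse liver cells · Also added – oleate loading, 100 µM · Compound dosing – 6.5 µM single-point dosing · Times – overnight treatment with compound plus oleate · Measured by – fluorescence imaging, 20x objective, two fields per well · Read-out – percent inhibition of filter-corrected integrated lipid droplet intensity per well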
proCasp3 act: activators of human procaspase-3; recombinant procaspase-3 D3A, Ac-DEVD-pNA absorbance 405 nm; activation, % at 8.5 µM; hit rate 0.11% among 330,000;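 active = activation above the mean of all tested compounds plus 3 SD, cut at about 21% in these data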;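 note: 0% = DMSO alone and 100% = DMSO wells spiked with extra 5 µM PC-3 D3A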
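Test system: Procaspase-3 D3A mutant; medium: Zinc-free HEPES/NaCl buffer with 0.01% Triton X-100 at pH 7.4; reagent: DEVD-pNA substrate; doses: one concentration, 8.5 µM nominal, 0.8% DMSO; times: 1 h preincubation plus 2 h reaction at 25 °C; signal: Epi-absorbance at 405 nm of released p-nitroaniline, 0 and 120 min; replicates: singlicate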
GAA30 counter: counter-screen for GAA850 frataxin promoter activators: GAA30 promoter activation | AID 588350 | activation, % at 6 µM | shares compounds with FXN GAA850 act | hit rate 66% among 1,900 | HEK293 lucGAA30 FXN promoter luciferase, 24 h; DMSO = 0%, 5 µM ipriflavone = 100%;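 active = mean activation above the mean of solvent-only control wells plus 3 SD, cut at about 22% in these data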;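 note: counterscreen of GAA850 promoter hits where activity marks nonselective or luminescence artifacts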
FXN GAA850 conf: confirmation of GAA850 frataxin (FXN) promoter activators; hit rate 86% among 1,900; HEK293 lucGAA850 FXN promoter luciferase reporter, 24 h; 100% = activation by SAHA; activation, % at 6 µM; shares compounds with FXN GAA850 act;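 active = mean activation above a set limit taken from the primary screen, cut at about 8% in these data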;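 note: 0% = DMSO wells and 100% = 10 µM SAHA wells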
* hit, by the source's call. The list is not random: actives were taken first. Their share in the collection is about 1.2%.

O=[N+]([O-])c1ccc(O)c([N+](=O)[O-])c1 was read as Rce1 inh inactive, FXN GAA850 act 0, proCasp7 act -15 and proCasp3 act -5.
For CN(C)C1C(=O)C(C(N)=O)=C(O)C2(O)C(=O)C3=C(O)c4c(O)cccc4C(C)(O)C3C(O)C12 (configuration not stated) the results were Rce1 inh inactive, FXN GAA850 act 16*, pCIP destab 3, proCasp7 act -15, Lipid droplet -12, proCasp3 act -8, GAA30 counter 33* and FXN GAA850 conf 11*.
Cc1ccc(-[n+]2c(Cc3nn(-c4ccccc4)c(C)[n+]3-c3ccc(C)cc3)nn(-c3ccccc3)c2C)cc1 was read as FXN GAA850 act 1.
`Cc1ccc(N2C(=O)NC(=O)/C(=C\C=C\c3ccco3)C2=O)cc1C` gave Rce1 inh inactive, FXN GAA850 act 8.4*, pCIP destab -34, proCasp7 act -18, Lipid droplet -4, proCasp3 act -12, GAA30 counter -52 and FXN GAA850 conf -4.
c1cncc(C2CCCCN2)c1 (configuration not stated) was read as Rce1 inh inactive, FXN GAA850 act -1, pCIP destab -10, proCasp7 act 1, Lipid droplet -7 and proCasp3 act 12.
For O=C1NC(=O)N(Cc2ccco2)C(=O)/C1=C/C=C/c1ccco1 the results were Rce1 inh inactive, FXN GAA850 act 10*, pCIP destab -4, proCasp7 act -12, Lipid droplet 9, proCasp3 act 0, GAA30 counter -4 and FXN GAA850 conf 26*.
Screening Fc1ccc(NC(=S)N2Cc3ccccc3-n3nncc3C2)cc1 returned FXN GAA850 act 0.
`C[C@@H]1CN([C@@H](C)CO)C(=O)CCCn2nncc2CO[C@H]1CN(C)C(=O)Oc1ccccc1` gave FXN GAA850 act 0.
Screening COc1ccc(C(=O)C2CCCN(CCc3ccccc3)C2)cc1OC (configuration not stated) returned FXN GAA850 act 2.
N#Cc1c(Cl)nc(Cl)c2c1CCN(Cc1ccccc1)C2 was read as Rce1 inh active, FXN GAA850 act 2, pCIP destab 0, proCasp7 act 7, Lipid droplet 1 and proCasp3 act -4.
Screening COc1ccc2c(c1)C13CCN4CC5=CCOC6CC(=O)N2C1C6C5CC43 (configuration not stated) returned FXN GAA850 act 0.
For CC1CN(c2ccc([N+](=O)[O-])c3cccnc23)CC(C)N1 (configuration not stated) the results were Rce1 inh inactive, FXN GAA850 act 9.6*, pCIP destab -17, proCasp7 act -21 and proCasp3 act -7.
Screening CCCC/C(C)=C/[C@@H](NP(=O)(c1ccccc1)c1ccccc1)c1ccccc1 returned Rce1 inh inactive, FXN GAA850 act 9.2*, pCIP destab -11, proCasp7 act -9, Lipid droplet -22, proCasp3 act 10, GAA30 counter 13 and FXN GAA850 conf 5.
For C[C@]12CCC3C(CC[C@H]4C[C@@H](O)CC[C@]34C)[C@H]1C=CC2=O (some centres not stated) the results were FXN GAA850 act 9.4*, proCasp7 act -4 and proCasp3 act 7.
For CC(=O)Nc1ccc(S(=O)(=O)N2Cc3ccccc3-n3nncc3C2)cc1 the results were FXN GAA850 act 0.

Bioassay records: PubChem, several laboratories
